Results: paper PMC2743114 (Journal of immunological methods, 2009)

Assays:
[1] = molecular target: T1, hCD1b dimer (Homo sapiens, UniProt P29016); test: Competitive ELISA assay; format: binding
Method in brief: (§1)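 Dimers are hCD1 α1–α3 fused to mouse IgG with β2m, expressed in J558L cells and purified on Protein G. Plates were coated overnight at 4°C with goat anti-mouse IgG Fc (10μg/mL, pH 9.6), then blocked 1 h. Dimer (5μg/mL), competitor lipid and Biotinyl PE (2μg/mL) in PBS were incubated overnight at 37°C and detected with HRP-avidin. Assays were run in triplicate. Ki = IC50/(1+[B-PE]/Kd), with Kd fitted from competitor-free Biotinyl PE titration.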

[2] = molecular target: T1, hCD1b dimer; test: Direct ELISA binding of Biotinyl PE without competitor; conditions: pH 4–10 tested, Biotinyl PE 1μg/mL, overnight 37°C, no competitor
Method in brief: (§2)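 Biotinyl PE (1μg/mL) was incubated overnight at 37°C with hCD1 dimer or mouse IgG1 isotype control. Incubation was in PBS adjusted with HCl or NaOH to pH 4–10, in plates coated with anti-mouse IgG Fc antibody. A well without biotinylated PE at pH 7 served as background. Assays were run in triplicate.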

[3] = molecular target: T2, hCD1c dimer (Homo sapiens, UniProt P29017); test: as above; conditions: pH 4–10 tested, Biotinyl PE 1μg/mL, overnight 37°C, no competitor
T2 sequence (P29017 18-302 limits assumed): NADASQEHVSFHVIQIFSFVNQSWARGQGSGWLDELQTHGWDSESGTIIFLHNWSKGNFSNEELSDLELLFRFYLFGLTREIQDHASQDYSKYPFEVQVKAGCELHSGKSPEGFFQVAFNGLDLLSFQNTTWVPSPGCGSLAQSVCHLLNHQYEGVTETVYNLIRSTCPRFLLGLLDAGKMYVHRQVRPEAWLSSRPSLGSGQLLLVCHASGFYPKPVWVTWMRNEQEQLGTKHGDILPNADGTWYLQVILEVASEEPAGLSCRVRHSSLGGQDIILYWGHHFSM
Method in brief: as §2

[4] = system: mouse IgG1; test: Direct ELISA binding of Biotinyl PE to isotype control; conditions: specificity control
Method in brief: as §2

[5] = molecular target: T3, hCD1d dimer (Homo sapiens, UniProt P15813); test: Direct ELISA binding of Biotinyl PE without competitor; conditions: Biotinyl PE 1μg/mL
T3 sequence (P15813 20-301 limits assumed): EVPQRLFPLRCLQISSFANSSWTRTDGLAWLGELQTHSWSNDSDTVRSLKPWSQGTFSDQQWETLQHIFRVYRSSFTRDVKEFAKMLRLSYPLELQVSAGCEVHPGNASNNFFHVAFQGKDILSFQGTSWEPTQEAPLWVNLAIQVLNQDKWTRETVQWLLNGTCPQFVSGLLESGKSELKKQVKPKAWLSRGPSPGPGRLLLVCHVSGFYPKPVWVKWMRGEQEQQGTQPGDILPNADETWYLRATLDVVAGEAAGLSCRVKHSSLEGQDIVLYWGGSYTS

[6] = molecular target: T2, hCD1c dimer; test: Competitive ELISA assay; format: binding
Method in brief: as §1

[7] = molecular target: T3, hCD1d dimer; test: Competitive ELISA assay; format: binding
Method in brief: as §1

T1 sequence (P29016 18-303 limits assumed): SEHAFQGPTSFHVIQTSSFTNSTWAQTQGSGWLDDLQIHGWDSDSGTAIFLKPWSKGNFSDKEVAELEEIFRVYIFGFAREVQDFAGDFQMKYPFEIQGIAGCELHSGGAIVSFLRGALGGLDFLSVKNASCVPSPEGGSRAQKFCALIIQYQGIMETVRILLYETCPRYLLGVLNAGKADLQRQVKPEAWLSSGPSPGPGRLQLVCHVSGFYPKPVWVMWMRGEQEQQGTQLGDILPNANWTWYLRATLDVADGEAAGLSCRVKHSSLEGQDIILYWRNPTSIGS

## Mycolic acid
[1]; competitive ELISA
  binding to CD1b (inhibition of Biotinyl PE binding), in words: unable to detect the binding

## CCCCCCCC/C=C\CCCCCCCC(=O)OC[C@H](COP(=O)(O)OCCNC(=O)CCCC[C@@H]1SC[C@@H]2NC(=O)N[C@@H]21)OC(=O)CCCCCCC/C=C\CCCCCCCC [Biotinyl PE, 1,2-Dioleoyl-sn-Glycero-3-Phosphoethanolamine-N-(Biotinyl)]
[2]
  optimal pH for binding to CD1b: 4-5
[3]
  optimal pH for binding to CD1c: 4-5
[4]
  binding to mouse IgG1 (isotype control): failed to bind
[5]; 37°C, optimal condition
  time to reach a peak level of binding to hCD1d: 8 h
[5]; pH 4–10 tested, overnight 37°C, no competitor
  optimal pH for binding to CD1d: 5-7

## CCCCCCCCCCCCCCCCCCCCCCCCCC(=O)N[C@@H](CO[C@H]1O[C@H](CO)[C@H](O)[C@H](O)[C@H]1O)[C@H](O)[C@H](O)CCCCCCCCCCCCCC [α-GalCer, α-galactosylceramide]
[6]
  Ki: 1370 nM
[1]
  Ki: 2840 nM
[7]
  Ki: 97 nM
